According to ChEMBL document CHEMBL4321840, “Start Selective and Rigidify: The Discovery Path toward a Next Generation of EGFR Tyrosine Kinase Inhibitors” (J Med Chem, 2019):
In brackets after ≈: the same amount, converted by molar mass.

What was measured:
[1] = Inhibition of EGFR del19/T790M/C797S triple mutant in mouse BAF3 cells assessed as reduction in cell proliferation incubated for 72 hrs by Celltiter-Glo luminescent cell viability assay; type: cell-based; details: BaF3, 72 h
Method in brief: (§1)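 Murine Ba/F3 cells retrovirally transduced with GFP plus EGFR wt, del19 or del19/T790M/C797S, then puromycin-selected. Mutant lines were made IL-3-independent; wt line grown on EGF without IL-3. EGFR-independent control cells carried GFP-only vector and were kept in IL-3. Seeded at 5x10³/100 µl, treated 72 h at 37 °C, viability read by CellTiter-Glo luminescence. Technical and biological triplicates. Geometric mean of ≥3 independent runs. Selectivity ratio = wt IC50 / del19/T790M/C797S IC50.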

[2] = Apparent permeability of compound at pH 7.4 by LC-MS based PAMPA method; type: ADME
Method in brief: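 PAMPA at pH 7.4. A microfilter disc coated with immobilized artificial phospholipid membrane layers separates donor and acceptor chambers. Compound concentrations in both chambers are followed over time by LC/MS and compared with the donor concentration before incubation.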

[3] = Aqueous solubility of compound in McIlvaine buffer at 1 mg/ml at pH 6.8 by HPLC-DAD/UV analysis; type: physicochemical
Method in brief: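 Solid compound dispensed at 1 mg/mL into aqueous McIlvaine buffer (pH 6.8). Reference sample dissolved in acetonitrile/water (1:1). Dissolved concentration quantified by HPLC-DAD/UV.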

[4] = Protein binding in mouse plasma assessed as free fraction after 3 hrs by HPLC-MS/MS-based equilibrium dialysis method; type: ADME, cell-free
Method in brief: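 Equilibrium dialysis of compound-spiked plasma against Soerensen buffer (pH 7.4) for 3 hours at 37°C. Compound levels in the plasma and buffer sides quantified by HPLC/MS-MS to give the bound and free fractions.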

PC-9 [5] = test: Antiproliferative activity against human PC9 cells harboring EGFR del19/T790M/C797S triple mutant incubated for 96 hrs by Celltiter-Glo luminescent cell viability assay; type: functional, cell-based; details: PC-9, 96 h
Method in brief: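 Cells plated in 96-well plates (A431 5000/well in DMEM + 10% FBS + sodium pyruvate; PC-9 del19/T790M/C797S 2000/well in RPMI + 10% FBS). Compound added 24 h after plating, then 96 h at 37°C, 5% CO2. Viability read by CellTiter-Glo luminescence, normalised to DMSO-treated cells, IC50 fitted. Technical and biological triplicates.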

BaF3 = test: Cytotoxicity against mouse BAF3 cells incubated for 72 hrs by Celltiter-Glo luminescent cell viability assay; type: cell-based; details: BaF3, 72 h
Method in brief: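 Mutant lines were made IL-3-independent; wt line grown on EGF without IL-3. EGFR-independent control cells carried GFP-only vector and were kept in IL-3. Seeded at 5x10³/100 µl, treated 72 h at 37 °C, viability read by CellTiter-Glo luminescence. Technical and biological triplicates. Geometric mean of ≥3 independent runs.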

[6] = target: T1, Epidermal growth factor receptor (Homo sapiens, UniProt P00533, C797S/EX19DEL/T790M); test: Inhibition of phosphorylated EGFR del19/T790M/C797S triple mutant (unknown origin) expressed in mouse BaF3 cells incubated for 4 hrs by Alphascreen assay; type: cell-based
T1 sequence (P00533 whole entry, looked up, stated change not applied): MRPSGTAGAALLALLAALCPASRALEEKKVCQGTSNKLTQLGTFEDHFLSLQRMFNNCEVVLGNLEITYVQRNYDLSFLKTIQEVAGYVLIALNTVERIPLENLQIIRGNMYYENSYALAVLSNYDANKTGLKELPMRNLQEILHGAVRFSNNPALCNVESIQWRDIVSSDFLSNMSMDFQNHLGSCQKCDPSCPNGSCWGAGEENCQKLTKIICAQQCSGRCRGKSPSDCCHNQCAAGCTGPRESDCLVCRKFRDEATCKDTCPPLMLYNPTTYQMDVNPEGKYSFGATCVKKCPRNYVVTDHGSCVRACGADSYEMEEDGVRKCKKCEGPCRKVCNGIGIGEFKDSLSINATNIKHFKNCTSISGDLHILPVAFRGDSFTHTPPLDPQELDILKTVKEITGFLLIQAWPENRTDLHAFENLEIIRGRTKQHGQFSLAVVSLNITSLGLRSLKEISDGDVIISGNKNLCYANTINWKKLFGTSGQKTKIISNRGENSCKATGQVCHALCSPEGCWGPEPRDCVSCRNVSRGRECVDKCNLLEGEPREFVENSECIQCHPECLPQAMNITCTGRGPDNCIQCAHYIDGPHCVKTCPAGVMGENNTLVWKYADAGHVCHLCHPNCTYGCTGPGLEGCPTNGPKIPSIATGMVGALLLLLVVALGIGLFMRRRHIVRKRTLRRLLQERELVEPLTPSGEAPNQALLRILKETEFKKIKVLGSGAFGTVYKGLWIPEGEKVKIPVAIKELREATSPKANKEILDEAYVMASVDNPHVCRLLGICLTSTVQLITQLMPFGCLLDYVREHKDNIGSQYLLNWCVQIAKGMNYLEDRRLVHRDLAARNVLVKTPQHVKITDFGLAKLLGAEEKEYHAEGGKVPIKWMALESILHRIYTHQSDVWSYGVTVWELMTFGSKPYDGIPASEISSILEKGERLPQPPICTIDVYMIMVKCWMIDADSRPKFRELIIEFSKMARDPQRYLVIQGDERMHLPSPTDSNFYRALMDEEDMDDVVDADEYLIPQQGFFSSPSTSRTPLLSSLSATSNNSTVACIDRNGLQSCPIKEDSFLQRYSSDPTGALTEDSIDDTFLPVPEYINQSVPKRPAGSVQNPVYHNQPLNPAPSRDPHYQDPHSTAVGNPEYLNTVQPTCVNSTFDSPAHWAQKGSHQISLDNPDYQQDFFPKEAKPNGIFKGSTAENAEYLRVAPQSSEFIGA

[7] = target: Epidermal growth factor receptor (Homo sapiens, UniProt P00533); test: Inhibition of human recombinant GST-tagged wild type EGFR expressed in baculovirus expression system assessed as decrease in phosphorylation of ULight-poly-GT using ULight-poly-GT as substrate incubated for 90 mins in presence of ATP by TR-FRET LANCE assay
Chain of Epidermal growth factor receptor (Homo sapiens, UniProt P00533) (P00533 whole entry, the tested form may be a part): as the sequence (P00533 whole entry, looked up, stated change not applied) above

[8] = target: T1, Epidermal growth factor receptor; test: Inhibition of GST-fusion tagged EGFR del19/T790M/C797S triple mutant (unknown origin) (696 to 1022 residues) expressed in insect cells assessed as decrease in phosphorylation of ULight-poly-GT using poly-GT as substrate in presence of ATP
[9] = target: Epidermal growth factor receptor (Homo sapiens, UniProt P00533, C797S/L858R/T790M); test: Inhibition of GST-fusion tagged EGFR L858R/T790M/C797S triple mutant (unknown origin) (696 to 1022 residues) expressed in insect cells assessed as decrease in phosphorylation of ULight-poly-GT using poly-GT as substrate in presence of ATP
Chain of Epidermal growth factor receptor (Homo sapiens, UniProt P00533, C797S/L858R/T790M) (P00533 25-1210 T790M/C797S/L858R limits assumed): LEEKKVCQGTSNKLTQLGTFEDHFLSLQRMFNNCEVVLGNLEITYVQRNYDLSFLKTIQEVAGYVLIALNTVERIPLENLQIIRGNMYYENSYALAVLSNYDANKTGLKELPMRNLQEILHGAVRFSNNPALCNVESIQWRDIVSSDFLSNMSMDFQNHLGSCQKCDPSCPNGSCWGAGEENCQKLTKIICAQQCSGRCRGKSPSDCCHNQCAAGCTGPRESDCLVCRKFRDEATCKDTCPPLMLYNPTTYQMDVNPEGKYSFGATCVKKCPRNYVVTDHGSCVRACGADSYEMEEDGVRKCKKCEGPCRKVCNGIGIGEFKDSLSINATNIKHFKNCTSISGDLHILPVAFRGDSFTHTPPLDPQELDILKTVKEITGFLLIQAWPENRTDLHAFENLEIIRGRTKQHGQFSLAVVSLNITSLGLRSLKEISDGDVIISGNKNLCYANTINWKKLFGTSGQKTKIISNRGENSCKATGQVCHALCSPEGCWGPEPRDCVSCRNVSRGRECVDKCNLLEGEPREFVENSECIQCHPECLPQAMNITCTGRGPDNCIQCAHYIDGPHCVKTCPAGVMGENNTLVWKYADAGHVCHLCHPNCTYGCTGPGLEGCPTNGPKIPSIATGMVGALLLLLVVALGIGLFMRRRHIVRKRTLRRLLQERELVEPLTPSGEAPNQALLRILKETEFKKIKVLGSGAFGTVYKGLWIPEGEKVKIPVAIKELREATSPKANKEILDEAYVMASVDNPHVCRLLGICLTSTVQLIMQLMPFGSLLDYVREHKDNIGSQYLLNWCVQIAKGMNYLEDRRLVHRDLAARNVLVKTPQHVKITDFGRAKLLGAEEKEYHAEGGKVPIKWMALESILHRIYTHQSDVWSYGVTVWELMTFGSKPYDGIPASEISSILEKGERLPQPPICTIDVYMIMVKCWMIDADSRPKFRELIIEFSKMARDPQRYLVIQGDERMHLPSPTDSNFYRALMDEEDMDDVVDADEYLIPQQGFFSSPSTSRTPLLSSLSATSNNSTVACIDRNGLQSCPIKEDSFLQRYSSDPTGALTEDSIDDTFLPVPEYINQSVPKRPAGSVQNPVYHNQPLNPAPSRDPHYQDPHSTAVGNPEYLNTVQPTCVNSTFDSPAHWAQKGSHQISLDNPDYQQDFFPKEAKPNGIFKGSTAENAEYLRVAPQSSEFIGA

Homo sapiens = species: Homo sapiens; test: Selectivity ratio of IC50 for inhibition of human recombinant GST-tagged wild type EGFR expressed in baculovirus expression system to IC50 for inhibition of GST-fusion tagged EGFR del19/T790M/C797S triple mutant (unknown origin) (696 to 1022 residues) expressed in insect cells
Method in brief: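 TR-FRET kinase assays on ULight-poly-GT substrate (200 nM) with ATP 100 µM, final enzyme 1.5 nM (wt) or 15 nM (del746-750/T790M/C797S). Buffer was HEPES pH 7.3, MgCl2, EGTA, Tween 20, DTT. Reaction ran 90 min at room temperature and was stopped with EDTA plus Eu-anti-pTyr antibody, read after 60 min. Top concentration 100 µM with eleven fivefold dilutions in duplicate. IC50 from a 4-parameter logistic fit; ratio is wt IC50 over mutant IC50.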

[10] = Selectivity index, ratio of IC50 for antiproliferative activity against mouse BAF3 cells harboring wild type EGFR to IC50 for antiproliferative activity against mouse BAF3(transformed) cells harboring EGFR del19/T790M/C797S triple mutant incubated for 72 hrs by Celltiter-Glo luminescent cell viability assay; type: functional; method in brief: as §1
A-431 = test: Antiproliferative activity against human A431 cells harboring EGFR wild type incubated for 96 hrs by Celltiter-Glo luminescent cell viability assay; type: functional, cell-based; details: A-431, 96 h
PC-9 [11] = test: Antitumor activity against human PC9 cells harboring del19/T790M/C797S triple mutant xenografted in BomTac:NMRI-Foxn1nu mouse assessed as tumor growth inhibition at 10 mg/kg, po qd administered for 19 days relative to control; type: functional; details: PC-9, po, 456 h, read-out: TGI
Method in brief: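 Female BomTac:NMRI-Foxn1nu mice, 6-8 weeks old, implanted s.c. with 5×10⁶ PC-9 del19/T790M/C797S cells. Randomized by tumor size on day 7 (N=8 per treated group, N=10 vehicle). […] Tumor size and body weight measured three times weekly. Tumor volumes compared by one-sided decreasing Mann–Whitney test.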

[12] = Inhibition of EGFR del19 mutant in mouse BAF3 cells incubated for 72 hrs by Celltiter-Glo luminescent cell viability assay; type: cell-based; details: BaF3, 72 h; method in brief: as §1
[13] = Volume of distribution in NMRI mouse at 10 mg/kg, po or 1 mg/kg, iv; type: ADME, organism-based; details: in vivo
Method in brief: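 NMRI mice (n=3 per group) dosed orally at 10 mg/kg or intravenously at 1 mg/kg. Five plasma samples per mouse at set time points. Plasma protein precipitated with acetonitrile, compound quantified by LC-MS/MS against a calibration curve.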

[14] = Protein binding in human plasma assessed as free fraction after 3 hrs by HPLC-MS/MS-based equilibrium dialysis method; type: ADME, cell-free
Method in brief: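 Equilibrium dialysis: human plasma spiked with compound and dialyzed against Soerensen buffer (pH 7.4) for 3 h at 37 °C. Compound in plasma and buffer quantified by HPLC/MS-MS to calculate binding and free fraction.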

[15] = Hepatic clearance in mouse cryopreserved hepatocytes at 1 uM measured after 240 mins by LC-MS/MS analysis relative to hepatic blood flow; type: ADME, cell-based, Hepatocyte; details: read-out: CLH
Method in brief: (§2)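 Compound (1 µM) incubated with cryopreserved hepatocytes. Depletion followed over 240 min by LC/MS/MS quantitation. In vivo hepatic clearance predicted with the well-stirred model and expressed as percent of hepatic blood flow (%QH).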

[16] = Hepatic clearance in human cryopreserved hepatocytes at 1 uM measured after 240 mins by LC-MS/MS analysis relative to hepatic blood flow; type: ADME, cell-based, Hepatocyte; details: read-out: CLH; method in brief: as §2

Row | IC50 [6] | IC50 [7] | IC50 [8] | SMILES | IC50 [1] | IC50 (BaF3) | Ratio IC50 [10] | further results
1 | 1.2 nM |  |  | Cn1ncc2c1OCCCCCN1/C(=N/C(=O)c3cc(F)nc-2c3)Nc2ccccc21 | 6 nM | 330 nM | 45 | 
2 | 3 nM |  |  | O=C1/N=C2\Nc3ccccc3N2CCCCCOc2ccccc2-c2cc1ccn2 | 27 nM | 1600 nM | 48 | 
3 | 1 nM |  |  | Cc1cc2cc(n1)-c1cnn(C)c1OCCCCCN1/C(=N/C2=O)Nc2ccccc21 | 5 nM | 1700 nM | 460 | 
4 | 0.8 nM |  |  | Cc1cc2cc(n1)-c1cnn(C)c1OCCC[C@@H](C)CN1/C(=N/C2=O)Nc2ccccc21 | 1 nM | 1000 nM | >1000 | fraction unbound at 3 h [14]: 0.5; hepatic extraction ratio at 4 h, 1 µM [15]: 0.47; Papp [2]: 0.2 ×10⁻⁶ cm/s; solubility [3]: < 0.1 µg/mL; fraction unbound at 3 h [4]: < 0.3; hepatic extraction ratio at 4 h, 1 µM [16]: 0.12

More lines, now with the values behind:

Row | SMILES | IC50 [6] | IC50 [7] | IC50 [8] | IC50 [1] | IC50 (BaF3) | Ratio IC50 [10] | further results
5 | C=CC(=O)Nc1cc(Nc2nccc(-c3cn(C)c4ccccc34)n2)c(OC)cc1N(C)CCN(C)C [OSIMERTINIB] |  |  |  | 780 nM | 1100 nM |  | Papp [2]: 2.7 ×10⁻⁶ cm/s; solubility [3]: 86 µg/mL (≈ 172 µM); fraction unbound at 3 h [4]: < 0.1; IC50 (PC-9 [5]): > 1000 nM
6 | CC(C)(O)Cn1/c(=N/C(=O)c2cc(F)cc(-c3cccnc3)c2)[nH]c2ccccc21 | 790 nM | > 100000 nM | 250 nM |  |  |  | IC50 [9]: 2100 nM; Ratio IC50 (Homo sapiens): > 400
7 | CC(C)(O)Cn1/c(=N/C(=O)c2ccnc(-c3cccnc3)c2)[nH]c2ccccc21 |  |  |  | 270 nM |  |  | 
8 | CC(C)(O)Cn1/c(=N/C(=O)c2cccc(-c3cccnc3)c2)[nH]c2ccccc21 | 1400 nM | > 100000 nM | 173 nM |  |  |  | IC50 [9]: 2700 nM
9 | Cc1cc2cc(n1)-c1cnn(C)c1OCCC[C@@H](C)CN1/C(=N/C2=O)Nc2ccc(CN3CCN(C)CC3)cc21 |  |  |  | 0.2 nM | 1100 nM |  | IC50 (A-431): 200 nM; Papp [2]: 5.3 ×10⁻⁶ cm/s; inhibition in vivo at 10 mg/kg (PC-9 [11]): 121%; solubility [3]: 95 µg/mL (≈ 175 µM); IC50 [12]: 1 nM; IC50 (PC-9 [5]): 1.3 nM; Vd [13]: 4.2 L/kg
10 | CC(C)(O)Cn1/c(=N/C(=O)c2ccnc(-c3ccccc3)c2)[nH]c2ccccc21 | 22 nM | > 100000 nM | 35 nM | 150 nM | > 25000 nM |  | 
11 | COc1ccncc1-c1cc(C(=O)/N=c2\[nH]c3ccccc3n2CC(C)(C)O)ccn1 | 1 nM |  | ≤ 3 nM | 51 nM | 990 nM |  | 
12 | Cn1cc(-c2cc(C(=O)/N=c3\[nH]c4ccccc4n3CC(C)(C)O)ccn2)cn1 | 43 nM | > 100000 nM | 72 nM | 333 nM | 8900 nM |  | IC50 [9]: 519 nM
